# From PubChem
# Shown are actives, neighbours in structure and some others; about 9.6% of the full set was active somewhere.
# L major viab: Leishmania major promastigote growth inhibition, primary screen; Leishmania major promastigotes, resazurin fluorescence viability; inhibition, % at 10 µM; 200,000 compounds, 9% hits; AID 1063, 2008; in the data active means inhibition above about 50%;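 further: promastigotes grown with compound for 44 hours at 28 °C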
# TNAP inh no acc: human TNAP enzyme inhibitors, primary screen, biochemical, luminescent, no phosphate acceptor, uHTS; Alkaline phosphatase, tissue-nonspecific isozyme (Homo sapiens), P05186; 200,000 compounds, 0.26% hits; inhibition, % at 20 µM; purified TNAP, CDP-star luminescence, 30 min;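 active means tissue-nonspecific alkaline phosphatase inhibition above about 50% at 20 µM in the single-dose screen, limit read from the data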;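 further: 0% = DMSO negative control and 100% = EDTA positive control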
# Target sequence (P05186 whole entry, looked up): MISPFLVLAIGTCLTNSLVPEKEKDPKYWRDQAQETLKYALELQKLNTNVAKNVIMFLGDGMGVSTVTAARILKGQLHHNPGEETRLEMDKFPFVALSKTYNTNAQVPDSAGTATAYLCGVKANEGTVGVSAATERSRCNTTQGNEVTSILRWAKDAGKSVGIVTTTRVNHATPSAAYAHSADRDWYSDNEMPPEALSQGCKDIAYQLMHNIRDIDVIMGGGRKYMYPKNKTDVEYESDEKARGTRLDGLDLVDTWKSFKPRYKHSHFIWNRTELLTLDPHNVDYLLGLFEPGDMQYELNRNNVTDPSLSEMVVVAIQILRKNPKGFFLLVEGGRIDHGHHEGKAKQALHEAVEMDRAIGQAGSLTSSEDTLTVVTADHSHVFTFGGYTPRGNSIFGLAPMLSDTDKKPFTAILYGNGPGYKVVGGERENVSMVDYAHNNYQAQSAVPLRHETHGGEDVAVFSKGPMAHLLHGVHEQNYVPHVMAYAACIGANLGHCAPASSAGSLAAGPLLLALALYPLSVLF
# TNAP act hiacc: TNAP activators at high phosphate acceptor level, primary screen, biochemical, luminescence, uHTS; Alkaline phosphatase, tissue-nonspecific isozyme (Homo sapiens), P05186; AID 1136, 2008; activation factor at 20 µM; purified TNAP, CDP-star luminescence, 1 M DEA, 30 min; stronger effect = higher value; 0 = EDTA background, 1 = DMSO-only activity; 200,000 tested, under 10 active;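 active means activation factor at least 2 at 20 µM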
#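 Assay system: human TNAP; Input: enzyme diluted 1/800 final; Reagent: CDP-star luminogenic substrate at 100 µM final; Timing: 30 min, room temperature; Signal: luminescence; Evaluation: TNAP activation factor scaled between EDTA and DMSO control wells.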
# TNAP inh hi DEA: human TNAP enzyme inhibitors, primary screen, biochemical, luminescent, high phosphate acceptor level, uHTS; 200,000 compounds, 0.03% hits; Alkaline phosphatase, tissue-nonspecific isozyme (Homo sapiens), P05186; inhibition, % at 20 µM; purified TNAP, CDP-star luminescence, 1 M DEA; AID 1135, 2008;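 active means over 50% inhibition of tissue-nonspecific alkaline phosphatase at 20 µM in the single-dose screen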;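 further: plate controls were DMSO wells for no effect and EDTA-quenched wells as full inhibition for full effect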
# bCat KO growth: primary screen for growth suppressors in beta-catenin knockout HCT116 cells (colon tumor, human). viability, % at 10 µM. 140,000 compounds, 1.5% hits. AID 818, 2007. HCT116 beta-catenin knockout viability, CellTiter-Glo, 60 h; stronger effect = lower value;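 active means viability at or under a set limit, the compound median less 4 SD, cut at about 6% in these data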;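 further: 0% = Hyamine 1622 control at 20 µM and 100% = untreated cell control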
# PTEN del growth: growth suppression of PTEN-null HCT116, primary screen, cell-based, CellTiter-Glo. AID 827, 2007. 140,000 compounds, 1.2% hits. HCT116 PTEN-null viability, 60 h; stronger effect = lower value. viability, % at 10 µM;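 active means viability at or below a set limit, 4 SD under the median of all tested compounds, cut at about 3.7% in these data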;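 further: PTEN knockout HCT116 line with beta catenin targeted HCT116 as companion control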
# An asterisk follows results filed as active; . = not tested or not shown.
SMILES,L major viab,TNAP inh no acc,TNAP act hiacc,TNAP inh hi DEA,bCat KO growth,PTEN del growth
CCc1ccc(S(=O)(=O)/N=C2/C=C(Sc3ncn[nH]3)C(=O)c3ccccc32)cc1,100*,44,0.9,6,2.5*,3.4*
CCO[C@@H]1OC(C(=O)N2CCN(Cc3ccc4c(c3)OCO4)CC2)=C[C@H](c2csc3ccccc23)[C@H]1CCCO,72*,-2,1.1,-8,.,.
O=C1CC(N2CCN(c3ccc(O)cc3)CC2)C(=O)N1Cc1cccs1 (stereo not given),16,-8,1,1,52,44
CN1/C(=C\C=C(C#N)C#N)C(C)(C)c2ccccc21,-3,-10,1,-1,.,.
CN(C)S(=O)(=O)c1ccc(N2CCCC2)c(C(=O)Nc2nc3ccc(F)cc3s2)c1,7,-5,1.1,-5,64,65
COc1ccc(-c2nc(-c3ccccc3)c(-c3cc([N+](=O)[O-])ccc3C)[nH]2)cc1OC,65*,5,1,4,54,41
CCOC(=O)C1CCCN(Cc2nc(Cc3ccccc3Cl)no2)C1 (stereo not given),-1,-6,1.1,-5,.,.
COCCNC(=O)/C(C#N)=C/c1cccc(NC(=O)c2ccccc2Cl)c1,30,-17,1,0,88,82
COc1ccc(C)cc1S(=O)(=O)Nc1cccnc1,-7,85*,0.4,64*,94,100
Cc1cccc(N2CCN(c3nc4ccc(Cl)cc4n4cnnc34)CC2)c1C,-1,-6,1,-3,0.8*,1.0*
Oc1ccc2oc3c(c2c1/C=N/n1cnnc1)CCCC3,32,-9,1,-4,92,85
Cc1c(NC(=S)NC(=O)c2cc3ccccc3o2)c(=O)n(-c2ccccc2)n1C,53*,-2,1.1,-6,94,94
COc1ccccc1CN1CCSCC1,63*,-10,1,0,102,96
O=c1cc(-c2c(F)c(F)c(F)c(F)c2F)oc2c(F)c(F)c(F)c(F)c12,58*,-10,1.1,-5,1.6*,1.5*
Cn1nc(-c2ccccc2)c(CN2CCN(c3ncccn3)CC2)c1Cl,1,-13,1.1,-10,.,.
Cc1noc(C)c1COC(=O)c1ccc(N(C)C)cc1,2,-4,1,0,.,.
CC(C)CC(=O)N1CCN(CC2CC=CCC2)CC1 (stereo not given),27,-11,1,-3,88,94
COCC(=O)Nc1cc(C(=O)Nc2ccccc2)ccc1Cl,-2,-8,1,-1,.,.
CCC/C=N/NC(=O)c1cccc(Br)c1,-4,-6,1,-5,.,.
CCNc1nc(NCC)nc(Oc2ccc(OCC)nn2)n1,-8,-16,1.1,-8,69,73
O=C(CCc1ccc(S(=O)(=O)N2CCOCC2)cc1)N/N=C/c1ccc(O)c(O)c1O,-7,-14,0.9,6,97,105
COc1cc(CC(NC(C)=O)C(=O)NC2CCN(c3c4c(nc5ncnn35)CCC4)CC2)cc(OC)c1 (stereo not given),-6,-3,1,1,.,.
O=C(Nc1cccc(Cl)c1N1CCCC1)c1ccc([N+](=O)[O-])o1,87*,-7,1,3,.,.
O=[N+]([O-])c1cn(Cc2ccc(Cl)cc2)cn1,64*,-5,1.1,-5,96,95
CC1CN(S(=O)(=O)c2cccc(C(=O)Nc3ccc4c(c3)CCC4)c2)CC(C)O1 (stereo not given),85*,-1,1,0,52,64
SMILES,L major viab,TNAP inh no acc,TNAP act hiacc,TNAP inh hi DEA,bCat KO growth,PTEN del growth
COc1ccc(CC/C(=N\O)C2(O)CCCCC2)cc1,6,-10,1.1,-9,92,88
COc1ccc(C(=O)Nc2oc(-c3ccccc3)c(-c3ccccc3)c2C#N)cc1,86*,-8,1,-5,85,73
CC(C)(C)NC(=O)c1cc(-c2ccccc2)n[nH]1,-5,92*,1,0,.,.
FC(F)Sc1ccc(-n2cc(-c3ccccc3)[n+]3c2CCC3)cc1,16,-6,1,-2,82,80
CCSC1=C(C#N)C(c2ccccc2Cl)C(C(=O)c2cccs2)C(O)(C(F)(F)F)N1 (stereo not given),17,2,1,-1,81,76
CCOc1ccc(OCC)c(S(=O)(=O)n2cc(C)nc2CC)c1,99*,-8,1.1,-6,.,.
Cc1cc(NC(=O)NC2CC(=O)N(c3ccc4c(c3)OCCO4)C2)no1 (stereo not given),-5,10,1,-4,.,.
S=C(Nc1cccc(Cl)c1)NC1CC2CCCC(C1)N2C1CCCC1 (stereo not given),73*,-61,1.1,-8,73,81
CCN(CC)S(=O)(=O)c1ccc(/C=C/C(=O)Nc2ccc(F)c(F)c2F)cc1,89*,-12,1.1,-7,23,26
O=C(Nc1nc2nccc(-c3ccccc3)n2n1)C(Cl)(Cl)Cl,53*,-9,1.1,-8,106,104
C=CCC(CC=C)(NC(=O)c1ccccc1C(=O)O)c1ccccc1,27,-6,1,-3,100,101
CCc1ccc(-n2cc(-c3ccc(F)cc3)[n+]3c2SCCC3)cc1,101*,-18,1.1,-6,.,.
Nc1c2c(nc3ccc(Br)cc13)N(Cc1ccccc1)CC2,94*,-16,0.9,5,86,86
COc1cccc(C(=O)Nc2ccc3nc(N4CCN(c5ncccn5)CC4)cc(C)c3c2)c1OC,34,-11,1,-1,2.0*,1.7*
Cc1ccc(NC(=O)CSc2nnc(/N=C/N(C)C)s2)cc1,0,-27,1,-1,.,.
CCn1c(C)nc2cc(C(=O)N/N=C/c3cccc(O)c3O)ccc21,98*,-163,0.9,7,.,.
